In the library only some 1.3% were active in any assay of this set; here they are far more common.
TAG inh: inhibitors of triacylglycerol accumulation, primary screen, cell-based, uHTS, fluorescence, H9c2. inhibition, % at 12.5 µM. AID 651582, 2012. H9c2 cells, Nile Red lipid (TAG) fluorescence; cells loaded with 200 µM oleic acid. 0.66% of 230,000 active;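 active means pattern-corrected inhibition of lipid staining of at least 50% with the nuclear-stain viability signal not falling by more than 50%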;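 further: 0% = DMSO wells and 100% = triacsin C control wells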
HGIII-sPLA2 inh: human group III sPLA2 inhibitors, primary screen, biochemical, QFRET, BODIPY PC-A2 liposome substrate; 0.56% of 370,000 active; Group 3 secretory phospholipase A2 (Homo sapiens), Q9NZ20; inhibition, % at 12.2 µM; QFRET BODIPY PC-A2 liposome hydrolysis, fluorescence;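 active means inhibition above mean plus 3 SD of compounds lying within the high and low control bounds, cut at about 19% in these data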;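 further: 0% = median of test compound wells and 100% = no enzyme DMSO wells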
Target sequence (Q9NZ20 whole entry, looked up): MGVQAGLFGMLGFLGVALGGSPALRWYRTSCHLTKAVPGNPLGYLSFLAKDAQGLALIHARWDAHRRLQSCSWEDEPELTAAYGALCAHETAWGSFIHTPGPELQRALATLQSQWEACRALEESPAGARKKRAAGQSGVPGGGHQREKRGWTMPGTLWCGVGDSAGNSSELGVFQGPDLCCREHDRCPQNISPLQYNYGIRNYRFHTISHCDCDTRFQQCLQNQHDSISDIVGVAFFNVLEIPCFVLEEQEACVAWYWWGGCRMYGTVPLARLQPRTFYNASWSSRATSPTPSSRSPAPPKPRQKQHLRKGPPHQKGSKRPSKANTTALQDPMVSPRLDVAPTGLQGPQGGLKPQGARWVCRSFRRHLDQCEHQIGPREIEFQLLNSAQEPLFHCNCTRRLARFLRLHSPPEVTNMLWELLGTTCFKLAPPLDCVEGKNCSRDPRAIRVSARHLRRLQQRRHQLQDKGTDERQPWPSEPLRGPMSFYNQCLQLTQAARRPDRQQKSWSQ
MT1-MMP act inh: blockers of MT1-MMP proenzyme processing, primary screen, HT1080 RFP-PRO-GFP cells, GFP/RFP fluorescence | Matrix metalloproteinase-14 (Homo sapiens), P50281 | GFP/RFP ratio fluorescence, overnight; percent of plate control window, DMSO zero | GFP/RFP ratio change, % at 20 µM | 0.061% of 360,000 active;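 active means GFP/RFP ratio change of at least 30% with cell ATP level not reduced by more than half and red fluorescence within 50% of control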
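system = RFP-PRO-GFP reporter HT1080 cells | dosing = 20 µM single dose, 1% DMSO | timing = overnight cell settling, then overnight compound exposure, 37 °C, 5% CO2 | read-out basis = GFP/RFP fluorescence ratio | controls = DMSO and RFP-L50D-GFP cell wells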
Efflux pump mplx: inhibitors of Candida efflux pumps in yeast, primary screen, S. cerevisiae, Nile Red, multiplex; S. cerevisiae Candida pump triplex; inhibition, % at 10 µM; 0.44% of 330,000 active;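 active means plate passing quality check with inhibition over a set limit, or well fluorescence over plate mean plus 4 SD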;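 further: Nile Red retained in pooled yeast measured as flow cytometry median fluorescence; 0% = buffer negative control and 100% = Enniatin B positive control; higher means more Nile Red kept so more efflux inhibition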
hGIII sPLA2 conf: human group III sPLA2 inhibitors, confirmation, biochemical, QFRET, triplicate; shares compounds with HGIII-sPLA2 inh; recombinant hGIII-sPLA2, BODIPY PC-A2 QFRET fluorescence; inhibition, % at 12.2 µM; 34% of 2,000 active;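 active means mean inhibition across triplicates above the hit cutoff set in the earlier primary screen, cut at about 19% in these data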;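 further: 0% = enzyme with DMSO and 100% = DMSO wells lacking enzyme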
535nm interf: 535nm fluorescence optical interference, confirmation, artefact control for HGIII-sPLA2 inhibitor project, biochemical, QFRET. AID 743282, 2014. shares compounds with HGIII-sPLA2 inh. BODIPY FL product fluorescence interference. inhibition, % at 12.2 µM. 8.5% of 2,000 active;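 active means average inhibition above the solvent-only control mean plus 3 SD, cut at about 6% in these data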;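 further: 0% = DMSO with substrate plus product and 100% = DMSO with substrate alone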
BODIPY interf DR: 535nm fluorescence optical interference, dose response, artefact control for HGIII-sPLA2 inhibitor project, biochemical, QFRET; shares compounds with HGIII-sPLA2 inh; BODIPY FL product fluorescence interference, cell-free; IC50, µM; 240 tested, under 10 active; AID 743455, 2014;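 active means IC50 at or below 10 µM; inactive means IC50 above 10 µM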
* hit, by the source's call; . = no result shown.

SMILES | TAG inh | HGIII-sPLA2 inh | MT1-MMP act inh | Efflux pump mplx | hGIII sPLA2 conf | 535nm interf | others
CCCOc1ccc(C(=O)Nc2ccc(N(C)C)cc2)cc1 | . | 14 | 1 | 0 | . | .
O=C(C(=O)N1CCN(S(=O)(=O)c2cccc(C(F)(F)F)c2)CC1)c1cccc(C(F)(F)F)c1 | . | 14 | . | . | . | .
O=C(CSc1nnc(NCc2ccccc2)s1)N1CCOCC1 | . | 27* | 5 | 1 | -2 | -5
CCN(CC(=O)NC(C)(C)C)C(=O)CCl | . | 20* | 5 | 0 | 2 | -1
CCC(=O)NC(=S)Nc1ccc(-c2nc3ccc(C)cc3s2)cc1 | . | 19* | 6 | -1 | 0 | -8
COc1ccc(CCC(=O)NNC(=S)Nc2cccc(C(C)=O)c2)cc1 | -6 | 20* | 4 | 0 | 28* | 1 | BODIPY interf DR=>122
N#Cc1cc(Cl)c(N2CCOCC2)cc1C#N | -4 | -5 | 5 | 0 | . | .
CCN1CCN(S(=O)(=O)CC2(C)C3CCC2(C)C(=O)C3Br)CC1 (configuration not stated) | 2 | -6 | -1 | 0 | . | .
NS(=O)(=O)c1ccc(F)c(C(=O)O)c1 | -10 | 26* | 1 | 0 | 4 | -6
CCOc1ccc(NC(=O)CSc2ccc(-c3ccccn3)nn2)cc1 | . | 19* | 9 | 0 | -5 | -22
COc1ccc(-n2c(COc3ccccc3)n[nH]c2=S)cc1 | 16 | 21* | -3 | 1 | 23* | 2
CCCCn1c(N)c(N(CCOC)C(=O)c2ccc(-n3c(C)ccc3C)cc2)c(=O)[nH]c1=O | 5 | 2 | -5 | 0 | . | .
Cn1ncc(Cl)c1C(=O)N1CCC(Cc2ccccc2)CC1 | -16 | -1 | -3 | 0 | . | .
O=C(Nc1nc(-c2ccccn2)cs1)c1cc2ccccc2o1 | 1 | 31* | -9 | 0 | 19* | -4
COC(=O)c1ccc2c(=O)n(CCCCCC(=O)NC3CCCCC3)c(=O)[nH]c2c1 | . | 1 | . | . | . | .
COc1cccc(N/C=C/C(=O)c2ccc(Cl)cc2)c1 | . | -14 | 3 | 0 | . | .
NS(=O)(=O)c1ccc(N=Nc2c(O)c(C(=O)O)cc3ccccc23)cc1 | . | 33* | 11 | 0 | 25* | -2
CCOc1ccc(C(=O)CSc2nnc(SCc3ccc(Cl)cc3)s2)cc1 | . | -3 | . | . | . | .
CCOc1nc(-c2ccc(Cl)cc2)nc2ccccc12 | . | 25* | -6 | 0 | -2 | 1
CCOC(=O)c1[nH]c(=S)n(-c2ccccc2)c1C(=O)OCC | -5 | 25* | 7 | . | 18 | 0
NC(=O)c1ccc(-c2ccc(N3C(c4ccsc4)=Cc4ccc(F)cc4C3CC(=O)c3ccco3)cc2)cc1 (configuration not stated) | . | 26* | -8 | . | 14 | 4
CCOC(=O)[C@@]12CCCC3=C1N(CCC3)C(=O)[C@H]2CC(=O)NCCC(C)C | . | 3 | . | . | . | .
Cn1cccc1CC(=O)NNC(=S)Nc1ccccc1Cl | 0 | 25* | 1 | 0 | 29* | -3 | BODIPY interf DR=>122
COc1cc(CN(C(=S)NCC(=O)NC2CCCC2)C2CCCC2)cc(OC)c1OC | . | 23* | -3 | 0 | 3 | -15
CCOc1ccc(C(Nc2cccnc2)c2cc(Cl)c3cccnc3c2O)cc1 (configuration not stated) | . | 24* | -8 | 0 | 16 | 3
SMILES | TAG inh | HGIII-sPLA2 inh | MT1-MMP act inh | Efflux pump mplx | hGIII sPLA2 conf | 535nm interf | others
Cc1cccc(NC(=S)NCCCN2CCOCC2)c1 | . | 19* | 2 | 0 | 3 | 0
Cc1ccc(-c2cn(-c3ccccc3F)c(=S)[nH]2)cc1 | . | 27* | -2 | 0 | 24* | 4
CCOc1ccc(NC2OC(CO)C(O)C(O)C2O)c([N+](=O)[O-])c1 (configuration not stated) | -9 | 0 | 15 | 0 | . | .
Cc1ccc(/C=N/NC(=O)CSc2nc3ccccc3c(=O)n2-c2ccccc2)s1 | . | 19* | 5 | 0 | 3 | 2
COc1cccc(CN2CCNC(=O)C2CC(=O)N(C)CCC2CCOCC2)c1OC (configuration not stated) | 8 | 5 | -5 | 0 | . | .
O=C(NC(=S)Nc1ccc2oc(=O)ccc2c1)c1cc2ccccc2o1 | -1 | 22* | 1 | 0 | 4 | -2
COc1cc(OC)cc(C2=Cc3ccccc3C(CC(=O)c3ccco3)N2c2ccc(-c3ccc(C(N)=O)cc3)cc2)c1 (configuration not stated) | . | 10 | -10 | . | . | .
CC(C)n1c(SCC(=O)c2ccc3c(c2)OCCO3)nc2c1c(=O)n(C)c(=O)n2C | . | -1 | . | 0 | . | .
COc1ccc2cc(C(=O)N/N=C/c3sc4ccccc4c3O)ccc2c1 | . | 21* | -59 | 0 | -28 | -33
O=c1ccc(-c2ccccc2)no1 | -5 | 2 | -1 | 0 | . | .
COc1cccc(-c2cc3c(c4c2ccn4C)C2CCC3C2)c1 (configuration not stated) | . | 19* | 12 | . | -5 | 2
CC1CCc2nc3sc4c(c3c(N)c2C1)CCCC4 (configuration not stated) | . | 20* | 1 | -7 | 11 | -5
COc1ccc(C(=S)Nc2ccc(N(C)C)cc2)cc1 | -20 | 23* | 7 | 0 | 26* | 5
CCOc1ccc2c(c1)-c1c(ssc1=S)C(C)(C)N2C | 2 | 36* | 6 | 0 | 46* | 14*
COc1ccc2ccccc2c1/C=N/Nc1ccc(Cl)c(C(=O)O)c1 | . | -15 | 1 | 0 | . | .
CSc1cccc(NC(=S)N2CCC(N(C)C3CCCC3)CC2)c1 | 2 | 19* | 4 | 0 | 11 | -17
CCC(=O)NC(=S)Nc1ccc(-c2nc3ccccc3s2)cc1 | 13 | -4 | 4 | 0 | . | .
C=CCN(C(=O)CNS(=O)(=O)c1ccccc1)C(C(=O)NCCOC)c1cccnc1 (configuration not stated) | . | 12 | 3 | 0 | . | .
CCOc1ccc(/C=N/Nc2cc(=O)n(C)c(=O)n2C)cc1 | . | 19* | 2 | 0 | 11 | -1
CCN(Cc1ccccc1)c1ccc(N=Nc2nn(C)c(C)c2[N+](=O)[O-])cc1 | . | 7 | 29 | 0 | . | .
CCN(Cc1ccccc1)CC(O)COC(c1ccc(OC)cc1)c1ccc(OC)cc1 (configuration not stated) | . | -3 | -1 | 0 | . | .

Screening results (PubChem)
